Assay [1] has as its system Mycobacterium tuberculosis. Nature of the assay: Antimycobacterial against Mycobacterium tuberculosis H37Rv by agar dilution method. In kind it is functional. The method, boiled down:
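MIC read by agar dilution against M. tuberculosis H37Rv, run in triplicate.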
(In agar dilution the substance is mixed into plates at graded concentrations.)

Assay [2] deals with Mycolicibacterium smegmatis. The assay is described as follows: Antimycobacterial against Mycobacterium smegmatis MC2 by agar dilution method. In kind it is functional. The method, boiled down: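 MIC read by agar dilution, run in triplicate against M. smegmatis MC², screened in parallel with M. tuberculosis and an MDR-TB clinical isolate.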

Structures are written as SMILES. Converted amounts (≈) assume the structure as drawn.

This note sets out measurements from ChEMBL document CHEMBL1153639, “A facile synthesis and antimycobacterial evaluation of novel spiro-pyrido-pyrrolizines and pyrrolidines” (2009).

The MIC is the smallest concentration in the dilution series that meets the test's criterion for growth inhibition.

`COc1ccc([C@H]2[C@H](c3ccccc3)N[C@@]3(C(=O)Nc4ccccc43)[C@@]23CN(C)CCC3=O)cc1`: the MIC in assay [1] was 26.7 µM (≈ 12.5 µg/mL); in assay [2], 53.5 µM (≈ 25 µg/mL).

On to `Cc1ccc([C@H]2[C@@H]3CCCN3[C@@]3(C(=O)Nc4ccccc43)[C@@]23CN(C)CCC3=O)cc1`, for which the results for the MIC in assay [1] and in assay [2] were 7.53 µM (≈ 3.13 µg/mL) and 15 µM (≈ 6.25 µg/mL), respectively.

Regarding `COc1ccc([C@H]2[C@@H]3CCCN3[C@@]3(C(=O)Nc4ccccc43)[C@@]23CN(C)CCC3=O)cc1`, the minimum inhibitory concentration (MIC) in assay [1] stood at 14.5 µM (≈ 6.25 µg/mL); in assay [2] it was 57.9 µM (≈ 25 µg/mL).

Turning to `COc1ccc([C@H]2CN(C)[C@@]3(C(=O)Nc4ccccc43)[C@@]23CN(C)CCC3=O)cc1`, the MIC was determined as 30.8 µM (≈ 12.5 µg/mL) in assay [1] and 61.6 µM (≈ 25 µg/mL) in assay [2].

For the compound `CN1CCC(=O)[C@]2(C1)[C@@H](c1cccc(F)c1)[C@H](c1ccccc1)N[C@@]21C(=O)Nc2ccccc21`, the values for the MIC in assay [1] and in assay [2] were 6.87 µM (≈ 3.13 µg/mL) and 54.9 µM (≈ 25 µg/mL), respectively.

For `Cc1ccc([C@H]2CN(C)[C@@]3(C(=O)Nc4ccccc43)[C@@]23CN(C)CCC3=O)cc1`, the MIC in assay [1] came out at 16.1 µM (≈ 6.25 µg/mL); in assay [2] it was 32.1 µM (≈ 12.5 µg/mL).

As to `CN1CCC(=O)[C@]2(C1)[C@@H](c1ccc(Cl)cc1Cl)[C@H](c1ccccc1)N[C@@]21C(=O)Nc2ccccc21`, the MIC in assay [1] came to 12.3 µM (≈ 6.25 µg/mL); in assay [2], 98.7 µM (≈ 50 µg/mL).

In the case of `CN1CCC(=O)[C@]2(C1)[C@@H](c1ccccc1Cl)CN(C)[C@@]21C(=O)Nc2ccccc21`, the MIC in assay [1] was determined as 7.64 µM (≈ 3.13 µg/mL); in assay [2], 30.5 µM (≈ 12.5 µg/mL).

Take `CN1CCC(=O)[C@]2(C1)[C@@H](c1ccc(Cl)cc1Cl)[C@@H]1CCCN1[C@@]21C(=O)Nc2ccccc21`: the MIC in assay [1] is 3.32 µM (≈ 1.56 µg/mL); in assay [2], 53.1 µM (≈ 25 µg/mL).

For `CN1CCC(=O)[C@]2(C1)[C@@H](c1cccc(F)c1)CN(C)[C@@]21C(=O)Nc2ccccc21`, the minimal inhibitory concentration (MIC) in assay [1] turned out to be 7.95 µM (≈ 3.13 µg/mL); in assay [2], 63.5 µM (≈ 25 µg/mL).

Take `CN1CCC(=O)[C@]2(C1)[C@@H](c1ccc(Cl)cc1Cl)CN(C)[C@@]21C(=O)Nc2ccccc21`: the minimal inhibitory concentration (MIC) turned out to be 1.76 µM (≈ 0.782 µg/mL) in assay [1] and 56.3 µM (≈ 25 µg/mL) in assay [2].

Consider `Cc1ccc([C@H]2[C@H](c3ccccc3)N[C@@]3(C(=O)Nc4ccccc43)[C@@]23CN(C)CCC3=O)cc1`, for which the figures for the minimum inhibitory concentration (MIC) in assay [1] and in assay [2] were 27.7 µM (≈ 12.5 µg/mL) and 111 µM (≈ 50 µg/mL), respectively.

Turning to `CN1CCC(=O)[C@]2(C1)[C@@H](c1ccccc1Cl)[C@@H]1CCCN1[C@@]21C(=O)Nc2ccccc21`, the MIC in assay [1] stood at 3.58 µM (≈ 1.56 µg/mL); in assay [2] it was 28.7 µM (≈ 12.5 µg/mL).

With `CN1CCC(=O)[C@]2(C1)[C@@H](c1cccc(F)c1)[C@@H]1CCCN1[C@@]21C(=O)Nc2ccccc21`, the results for the MIC in assay [1] and in assay [2] were 7.46 µM (≈ 3.13 µg/mL) and 29.8 µM (≈ 12.5 µg/mL), respectively.

`CN1CCC(=O)[C@]2(C1)[C@@H](c1ccccc1Cl)[C@H](c1ccccc1)N[C@@]21C(=O)Nc2ccccc21`: the MIC in assay [1] was determined as 13.2 µM (≈ 6.25 µg/mL); in assay [2], 53 µM (≈ 25 µg/mL).

Turning to `CC[C@@H](CO)NCCN[C@@H](CC)CO` [ETHAMBUTOL], the MIC in assay [1] is 7.64 µM (≈ 1.56 µg/mL); in assay [2], 122 µM (≈ 25 µg/mL).

`NNC(=O)c1ccncc1` [ISONIAZID]: the MIC in assay [1] turned out to be 0.39 µM (≈ 0.0535 µg/mL); in assay [2] it was 45.6 µM (≈ 6.25 µg/mL).

Regarding `NC(=O)c1cnccn1` [PYRAZINAMIDE], the MIC turned out to be 50.8 µM (≈ 6.25 µg/mL) in assay [1] and 406 µM (≈ 50 µg/mL) in assay [2].
